Measurements from PMC4560520 (Drug Design, Development and Therapy, 2015).
Read-outs that look alike come from different tables or passages of the source.

Assays:
[1] = cited from earlier work; for t1/2: mean ± SD
healthy subjects [2] = test: Multiple ascending dose; assay type: in vivo, human
healthy subjects [3] = settings: febuxostat multiple 80 mg once-daily doses after a high-fat meal; cited from earlier work
healthy subjects [4] = settings: cited from earlier work
healthy subjects [5] = test: Safety and tolerability evaluation; assay type: in vivo, human
Method in brief: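 The single-dose part covered 10–600 mg; the multiple-dose part gave 100–800 mg orally once daily for 7 days after an overnight fast, with 8 active subjects per dose group. Adverse events came from a questionnaire or spontaneous reports. Renal toxicity was assessed with a NGAL test.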

CYP isoenzymes = settings: incubated with CYP isoenzymes; preclinical, no reference given; cited from earlier work
[6] = SAD study incl. food effect: pharmacokinetics of LC350189 in plasma and urine; assay type: in vivo, human
rat = settings: preclinical studies, no reference given; cited from earlier work
XO enzyme = settings: in vitro; ref data on file at LG Life Sciences; cited from earlier work
XO = XO (Homo sapiens, UniProt P47989); test: PK/PD relationship, Emax model; assay type: in vivo
XO, sequence (P47989 whole entry): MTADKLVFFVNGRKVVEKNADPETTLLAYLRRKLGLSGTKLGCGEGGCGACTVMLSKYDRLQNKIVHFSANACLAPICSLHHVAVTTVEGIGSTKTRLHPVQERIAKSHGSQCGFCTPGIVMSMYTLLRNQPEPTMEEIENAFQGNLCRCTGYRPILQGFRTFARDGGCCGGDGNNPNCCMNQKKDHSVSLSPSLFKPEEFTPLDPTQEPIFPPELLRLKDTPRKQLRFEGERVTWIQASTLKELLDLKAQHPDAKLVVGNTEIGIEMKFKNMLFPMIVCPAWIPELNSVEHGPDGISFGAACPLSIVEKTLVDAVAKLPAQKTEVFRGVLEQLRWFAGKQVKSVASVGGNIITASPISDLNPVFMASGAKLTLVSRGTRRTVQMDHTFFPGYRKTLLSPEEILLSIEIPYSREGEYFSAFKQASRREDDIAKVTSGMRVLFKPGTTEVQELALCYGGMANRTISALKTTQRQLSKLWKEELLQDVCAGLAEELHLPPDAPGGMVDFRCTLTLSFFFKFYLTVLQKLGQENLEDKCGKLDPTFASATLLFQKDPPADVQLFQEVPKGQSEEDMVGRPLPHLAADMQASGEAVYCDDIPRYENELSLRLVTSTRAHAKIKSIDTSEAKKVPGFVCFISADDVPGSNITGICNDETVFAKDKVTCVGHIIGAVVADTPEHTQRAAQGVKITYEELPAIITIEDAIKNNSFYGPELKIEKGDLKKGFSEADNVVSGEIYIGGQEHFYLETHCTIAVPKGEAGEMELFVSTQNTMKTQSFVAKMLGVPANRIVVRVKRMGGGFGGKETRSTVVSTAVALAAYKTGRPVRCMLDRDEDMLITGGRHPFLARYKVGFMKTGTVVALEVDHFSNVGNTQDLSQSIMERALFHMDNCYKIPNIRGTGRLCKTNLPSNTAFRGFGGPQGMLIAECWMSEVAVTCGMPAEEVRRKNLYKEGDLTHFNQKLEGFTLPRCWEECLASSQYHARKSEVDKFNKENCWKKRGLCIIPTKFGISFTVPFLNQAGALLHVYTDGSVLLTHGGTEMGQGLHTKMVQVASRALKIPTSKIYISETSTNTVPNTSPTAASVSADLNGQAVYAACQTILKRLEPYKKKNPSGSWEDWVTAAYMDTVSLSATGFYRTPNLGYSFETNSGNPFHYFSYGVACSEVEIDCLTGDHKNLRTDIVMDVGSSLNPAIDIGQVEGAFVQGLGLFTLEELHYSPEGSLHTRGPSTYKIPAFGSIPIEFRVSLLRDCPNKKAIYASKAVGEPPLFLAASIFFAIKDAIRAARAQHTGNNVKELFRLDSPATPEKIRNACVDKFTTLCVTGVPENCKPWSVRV

liver microsome = settings: in vitro liver microsome study; preclinical, no reference given; cited from earlier work
dog = settings: preclinical studies, no reference given; cited from earlier work
healthy subjects [7] = test: Single ascending dose; assay type: in vivo, human; settings: for Change in Cmean,24 of serum uric acid from baseline: Day 1, mean (SD), n=8
Method in brief: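 Healthy volunteers got a single oral dose on day 1, fasted, with placebo on day -1 for baseline and standardized meals. Serial blood was taken on days -1 and 1; aliquots were stored at -70°C. Serum uric acid, xanthine and hypoxanthine were measured by a validated assay. Cmean,24 = noncompartmental AUC0–24/24, as % change from baseline. Urinary Ae = urine volume × concentration.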

SUA = settings: in vivo study; ref data on file at LG Life Sciences; cited from earlier work
[8] = 200 mg, fed (high-fat diet) vs fasting

Cc1nc(-c2ccc(OCC(C)C)c(C#N)c2)sc1C(=O)O [Febuxostat, febuxostat]
t1/2 ([1]; febuxostat 40 mg): 10.3 ± 7.4 h | t1/2 ([1]; febuxostat 70 mg): 12.5 ± 7.7 h | Tmax ([1]; febuxostat): ~ 1 hour | Maximum percentage decrease from baseline in Cmean,24 for SUA (healthy subjects [2]; febuxostat group (80 mg once daily for 7 days)): 58.8% | Change by food in the percentage decrease in SUA concentration (healthy subjects [3]): no clinically significant change | Change of AUC by food (healthy subjects [3]): slight decrease | Maximum percentage decrease from baseline in Cmean,24 (healthy subjects [4]; febuxostat 40 mg dose group): ~ 40% | Maximum percentage decrease from baseline in Cmean,24 (healthy subjects [4]; febuxostat 90 mg dose group): 60% | Inhibition of the enzyme (XO), Emax (healthy subjects [4]; febuxostat): 81.4% | Allergic reaction, subjects (healthy subjects [4]; previous febuxostat multiple-dose study): six out of 118 subjects

CC(C)n1cc(C#N)c2cc(-n3cc(C(=O)O)cn3)ccc21 [LC350189]
Allergic reaction (healthy subjects [5]; SAD and MAD): no allergic reaction | Renal toxicity according to the NGAL test (healthy subjects [5]; SAD and MAD): no signals of renal toxicity | Tolerability (healthy subjects [5]; single and multiple oral administrations, dose range 10–800 mg): well tolerated | Metabolic stability (CYP isoenzymes): metabolically stable | Geometric mean ratio (90% CI) of AUClast with and without food ([6]; 200 mg single dose): 0.973 (0.837–1.131) | Geometric mean ratio (90% CI) of Cmax, fed vs fasting ([6]; 200 mg single dose): 0.624 (0.485–0.802) | Decrease of Cmax by food [6, 8]: 38% | Delay of absorption by food [6, 8]: ~ 2 hours | Time up to which plasma concentrations were detected ([6]; SAD low-dose groups (10 mg, 25 mg, 50 mg), LLOQ 5 ng/mL): up to 48 hours | half-life ([6]; male, human, plasma, oral, t1/2, overall, approximate): ~10 h | Change in Cmean,24 of serum uric acid from baseline (healthy subjects [2]; MAD 800 mg once daily for 7 days, fasted, Day 7, mean (SD), n=6): −91.2% | Amount of uric acid excreted in the urine relative to baseline (healthy subjects [2]; after multiple administrations): one-third to one-tenth of the baseline level | Maximum percentage decrease from baseline in Cmean,24 for SUA (healthy subjects [2]; after multiple administrations of LC350189): 91.2% | Increase of Cmean,24 of xanthine (healthy subjects [2]; after multiple administrations, day 7): three-to eight-fold | Dose up to which no significant toxicity was found (rat): 12.5 mg/kg | Inhibition of XO enzyme activity (XO enzyme): comparable to febuxostat | Emax (maximum percentage decrease in Cmean,24 of SUA) (XO; Emax model, day 7, MAD, 95% CI 94.8%–105.4%): 100.1% | Inhibition of XO activity (XO; multiple doses at 100 mg, AUC at steady state close to EAUC50): ~50% | Emax (XO; read-out: Inhibition of XO based on the Emax model): ~100% | Metabolic stability (liver microsome): metabolically stable | Dose up to which no significant toxicity was found (dog): 200 mg/kg | Change in Cmean,24 of serum uric acid from baseline (healthy subjects [7]; SAD single oral 200 mg, fasting): −22.9% | Change in Cmean,24 of serum uric acid from baseline (healthy subjects [7]; SAD single oral 600 mg, fasted): −31.7% | Increase of Cmean,24 of xanthine (healthy subjects [7]; after a single dose): two- to seven-fold | Reduction of SUA (SUA): sufficiently reduced SUA
